According to ChEMBL document CHEMBL4270630:

Columns and labels:
Influenza B virus [1] = test: Antiviral activity against Influenza B virus B/Ned/537/05 infected in MDCK cells after 3 days by MTS assay; assay type: functional, organism-based; details: B/Ned/537/05, MDCK, 72 h
Procedure, shortened: (§1)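 Semi-confluent MDCK cells were infected at an MOI of 0.0004 PFU/cell in Ultra-MDCK infection medium with 2 μg/mL TPCK-trypsin, together with compounds. After 3 days at 35 °C, CPE was scored by microscopy and confirmed by MTS formazan viability. Values are means of two to five independent tests.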

Influenza A virus [2] = test: Antiviral activity against Influenza A virus A/PR/8/34(H1N1) infected in MDCK cells assessed as reduction in virus-induced cytopathic effect after 3 days by microscopic method; assay type: functional, organism-based, A/Puerto Rico/8/1934(H1N1); details: Influenza A virus, A/Puerto Rico/8/1934(H1N1), MDCK, 72 h
Procedure, shortened: as §1, with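 “viability. EC50 is the concentration giving 50% inhibition of virus-induced CPE.” for “viability.”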

MDCK = test: Cytotoxicity against MDCK cells assessed as reduction in cell viability after 3 days by MTS assay; assay type: cell-based, Canis lupus familiaris; details: dog, mdck, 72 h
Influenza A virus [3] = test: Antiviral activity against Influenza A virus A/PR/8/34(H1N1) infected in MDCK cells after 3 days by MTS assay; assay type: functional, organism-based, A/Puerto Rico/8/1934(H1N1); details: Influenza A virus, A/Puerto Rico/8/1934(H1N1), MDCK, 72 h
Procedure, shortened: as §1, with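 “viability. EC50 is the concentration giving 50% inhibition of virus-induced CPE.” for “viability.”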

Influenza B virus [4] = test: Antiviral activity against Influenza B virus B/Ned/537/05 infected in MDCK cells assessed as reduction in virus-induced cytopathic effect after 3 days by microscopic method; assay type: functional, organism-based; details: B/Ned/537/05, MDCK, 72 h; procedure, shortened: as §1
H3N2 subtype [5] = test: Antiviral activity against Influenza A virus A/HK/7/87(H3N2) infected in MDCK cells assessed as reduction in virus-induced cytopathic effect after 3 days by microscopic method; assay type: functional, organism-based; details: A/Hong Kong/7/1987(H3N2), 72 h
Procedure, shortened: as §1, with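 “viability. EC50 is the concentration giving 50% inhibition of virus-induced CPE.” for “viability.”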

[6] = Cytotoxicity against MDCK cells assessed as alteration in cell morphology after 3 days by microscopic method; assay type: cell-based, Canis lupus familiaris; details: dog
Procedure, shortened: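 Mock-infected MDCK cells were treated with compounds in parallel with the antiviral assay, 3 days at 35 °C. MCC is the concentration causing minimal change in cell morphology by microscopy. CC50 is the 50% cytotoxic concentration by MTS formazan viability assay.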

Influenza A virus [7] = test: Antiviral activity against Influenza A virus A/Virginia/ATCC3/2009(H1N1pdm) infected in MDCK cells after 3 days by MTS assay; assay type: functional, organism-based, Influenza A virus (A/Virginia/03/2009(H1N1)); details: 72 h
Procedure, shortened: as §1, with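 “viability. EC50 is the concentration giving 50% inhibition of virus-induced CPE.” for “viability.”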

H3N2 subtype [8] = test: Antiviral activity against Influenza A virus A/HK/7/87(H3N2) infected in MDCK cells after 3 days by MTS assay; assay type: functional, organism-based; details: A/Hong Kong/7/1987(H3N2), 72 h
Procedure, shortened: as §1, with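 “viability. EC50 is the concentration giving 50% inhibition of virus-induced CPE.” for “viability.”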

Influenza A virus [9] = test: Antiviral activity against Influenza A virus A/Virginia/ATCC3/2009(H1N1pdm) infected in MDCK cells assessed as reduction in virus-induced cytopathic effect after 3 days by microscopic method; assay type: functional, organism-based, Influenza A virus (A/Virginia/03/2009(H1N1)); details: 72 h
Procedure, shortened: as §1, with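 “viability. EC50 is the concentration giving 50% inhibition of virus-induced CPE.” for “viability.”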

Influenza B virus [10] = test: Antiviral activity against Influenza B virus B/HK/05/72 infected in MDCK cells after 3 days by MTS assay; assay type: functional, organism-based; details: B/Hong Kong/05/1972, MDCK, 72 h
Procedure, shortened: as §1, with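 “viability. EC50 is the concentration giving 50% inhibition of virus-induced CPE.” for “viability.”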

Influenza B virus [11] = test: Antiviral activity against Influenza B virus B/HK/05/72 infected in MDCK cells assessed as reduction in virus-induced cytopathic effect after 3 days by microscopic method; assay type: functional, organism-based; details: B/Hong Kong/05/1972, MDCK, 72 h
Procedure, shortened: as §1, with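 “viability. EC50 is the concentration giving 50% inhibition of virus-induced CPE.” for “viability.”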

SMILES | EC50 (Influenza B virus [1]) | EC50 (Influenza A virus [2]) | CC50 (MDCK) | EC50 (Influenza A virus [3]) | EC50 (Influenza B virus [4]) | EC50 (H3N2 subtype [5]) | MCC at 72 h [6] | EC50 (Influenza A virus [7]) | EC50 (H3N2 subtype [8]) | EC50 (Influenza A virus [9]) | EC50 (Influenza B virus [10]) | EC50 (Influenza B virus [11])
CC(=O)N[C@H]1[C@H](O[C@@H]2c3ccc(c(Cl)c3)Oc3cc4cc(c3O)Oc3ccc(cc3Cl)C[C@H]3NC(=O)C(n5cc(COCCOCCOCCOCCN6C(=O)C(SCCOCCOCCOCCO)=C(SCCOCCOCCOCCO)C6=O)nn5)c5ccc(O)c(c5)Oc5cc(O)cc(c5)[C@H](NC3=O)C(=O)N[C@H]4C(O)N[C@H]3C(=O)N[C@H]2C(=O)N[C@@H](C(=O)O)c2cc(O)cc(O)c2-c2cc3ccc2O)O[C@H](CO)[C@@H](O)[C@@H]1O (stereo not given in full) | 42 µM | > 100 µM | ≥ 32 µM | > 100 µM | > 100 µM | > 100 µM | > 100 µM | > 100 µM | 23 µM | > 100 µM |  | 
CCCCCCCCCCCCSC1=C(SCCCCCCCCCCCC)C(=O)N(Cc2cn(C3C(=O)N[C@@H]4Cc5ccc(c(Cl)c5)Oc5cc6cc(c5O)Oc5ccc(cc5Cl)[C@@H](O[C@@H]5O[C@H](CO)[C@@H](O)[C@H](O)[C@H]5NC(C)=O)[C@H]5NC(=O)[C@H](NC(O)[C@@H]6NC(=O)[C@@H](NC4=O)c4cc(O)cc(c4)Oc4cc3ccc4O)c3ccc(O)c(c3)-c3c(O)cc(O)cc3[C@H](C(=O)O)NC5=O)nn2)C1=O (stereo not given in full) |  | > 100 µM | 75 µM | > 100 µM |  | > 100 µM | 100 µM | > 100 µM | > 100 µM | > 100 µM | > 100 µM | > 100 µM
NC12CC3CC(CC(C3)C1)C2 [AMANTADINE] | > 500 µM | > 500 µM | > 500 µM | > 500 µM | > 500 µM | 11 µM | > 500 µM |  | 1.9 µM |  |  | 
CC(N)C12CC3CC(CC(C3)C1)C2 (stereo not given) [RIMANTADINE] | > 500 µM | > 500 µM | > 500 µM | > 500 µM | > 500 µM | 0.2 µM | > 500 µM |  |  |  |  | 
CCCCCCCCCCCCSC1=C(SCCCCCCCCCCCC)C(=O)N([C@H]2C(=O)N[C@@H]3Cc4ccc(c(Cl)c4)Oc4cc5cc(c4O)Oc4ccc(cc4Cl)[C@@H](O[C@@H]4O[C@H](CO)[C@@H](O)[C@H](O)[C@H]4NC(C)=O)[C@H]4NC(=O)[C@H](NC(O)[C@@H]5NC(=O)[C@@H](NC3=O)c3cc(O)cc(c3)Oc3cc2ccc3O)c2ccc(O)c(c2)-c2c(O)cc(O)cc2[C@H](C(=O)O)NC4=O)C1=O (stereo not given in full) | > 100 µM | > 100 µM | ≤ 1.1 µM | > 100 µM | > 100 µM | > 100 µM | ≤ 4 µM | > 100 µM | > 100 µM | > 100 µM |  | 
CCCCCCCCCCCCSC1=C(SCCC)C(=O)N([C@H]2C(=O)N[C@@H]3Cc4ccc(c(Cl)c4)Oc4cc5cc(c4O)Oc4ccc(cc4Cl)[C@@H](O[C@@H]4O[C@H](CO)[C@@H](O)[C@H](O)[C@H]4NC(C)=O)[C@H]4NC(=O)[C@H](NC(O)[C@@H]5NC(=O)[C@@H](NC3=O)c3cc(O)cc(c3)Oc3cc2ccc3O)c2ccc(O)c(c2)-c2c(O)cc(O)cc2[C@H](C(=O)O)NC4=O)C1=O (stereo not given in full) | 7.3 µM | > 100 µM | 29 µM | 10 µM | 8.9 µM | 7.3 µM | ≥ 20 µM | 8.2 µM | 6.8 µM | 5.1 µM |  | 
CCCCCCCCSC1=C(SCCCCCCCC)C(=O)N([C@H]2C(=O)N[C@@H]3Cc4ccc(c(Cl)c4)Oc4cc5cc(c4O)Oc4ccc(cc4Cl)[C@@H](O[C@@H]4O[C@H](CO)[C@@H](O)[C@H](O)[C@H]4NC(C)=O)[C@H]4NC(=O)[C@H](NC(O)[C@@H]5NC(=O)[C@@H](NC3=O)c3cc(O)cc(c3)Oc3cc2ccc3O)c2ccc(O)c(c2)-c2c(O)cc(O)cc2[C@H](C(=O)O)NC4=O)C1=O (stereo not given in full) |  | > 100 µM | 11 µM | > 100 µM |  | > 100 µM | 20 µM | 1.9 µM | > 100 µM | 2.1 µM | > 100 µM | > 100 µM
